Test results from ChEMBL document CHEMBL1127500, “Structure-activity studies of benzimidazole-based DNA-cleaving agents. Comparison of benzimidazole, pyrrolobenzimidazole, and tetrahydropyridobenzimidazole analogues” (1994).

Assays:
Format in all cases: functional
U-251 = experiment: Antitumor activity against U251 cell line; settings: Homo sapiens
How it was run: (§1)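 Screened against a panel of up to 60 human cancer cell lines. Read-out is LC50, the drug concentration lethal to 50% of the cells, expressed as log LC50. The mean log LC50 across the screened lines is the centre line of the mean graph. Each line's deviation from that mean is shown as a bar.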

EKVX = experiment: Antitumor activity against EKVX cell line; settings: Homo sapiens
How it was run: (§2)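 Drugs were screened against a panel of up to 60 human cancer cell lines. The end-point was LC50, the drug concentration lethal to 50% of the cancer cells. Values were expressed as log LC50 and plotted as mean graphs centred on the log of the panel-mean LC50. Bars to the right mark lines with lower log LC50 than the mean.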

COLO 205 = experiment: Antitumor activity against COLO 205 cell line; settings: Homo sapiens, read-out: Log LC50 (the source's name) (converted); how it was run: as §2
HT-29 = experiment: Antitumor activity against HT 29 cell line; settings: Homo sapiens, read-out: Log LC50 (the source's name) (converted); how it was run: as §2
OVCAR-5 = experiment: Antitumor activity against OVCAR-5 cell line; settings: Homo sapiens; how it was run: as §2
[1] = Mean log10 LC50 was determined; how it was run: as §1
ACHN = experiment: Antitumor activity against Renal cancer ACHN cell line; settings: Homo sapiens, read-out: Log LC50 (the source's name) (converted); how it was run: as §2
M19-MEL = experiment: Antitumor activity against M 19-MEL cell line; settings: Homo sapiens; how it was run: as §2
CCRF-CEM = experiment: Antitumor activity against CCRF-CEM leukemia cell line; settings: Homo sapiens, read-out: Log LC50 (the source's name) (converted); how it was run: as §2
TK-10 = experiment: Antitumor activity against Renal cancer TK-10 cell line; settings: Homo sapiens; how it was run: as §2
SF-539 = experiment: Antitumor activity against SF-539 cell line; settings: Homo sapiens; how it was run: as §2
HL-60 = experiment: Antitumor activity against HL-60(TB) leukemia cell line; settings: Homo sapiens, read-out: Log LC50 (the source's name) (converted); how it was run: as §2
SW-620 = experiment: Antitumor activity against SW-620 cell line; settings: Homo sapiens; how it was run: as §1
M14 = experiment: Antitumor activity against M 14 cell line; settings: Homo sapiens; how it was run: as §2
NCI-H23 = experiment: Antitumor activity against NCI-1123 cell line; settings: Homo sapiens, read-out: Log LC50 (the source's name) (converted); how it was run: as §2
LOX IMVI [2] = experiment: Antitumor activity against LOX IMVI cell line; settings: Homo sapiens; how it was run: as §2
A498 = experiment: Antitumor activity against Renal cancer A498 cell line; settings: Homo sapiens, read-out: Log LC50 (the source's name) (converted); how it was run: as §2
786-0 = experiment: Antitumor activity against Renal cancer 786-O cell line; settings: Homo sapiens; how it was run: as §2
NCI-H226 = experiment: Antitumor activity against NCI-H226 cell line; settings: Homo sapiens; how it was run: as §2
HOP-62 = experiment: Antitumor activity against HOP-62 cell line; settings: Homo sapiens; how it was run: as §2
A549 = experiment: Antitumor activity against A549/ATCC cell line; settings: Homo sapiens; how it was run: as §2
HCT-116 = experiment: Antitumor activity against HCT116 cell line; settings: Homo sapiens, read-out: Log LC50 (the source's name) (converted); how it was run: as §2
RXF 393 = experiment: Antitumor activity against Renal cancer RXF-393 cell line; settings: Homo sapiens; how it was run: as §2
Malme-3M = experiment: Antitumor activity against MALME-3M cell line; settings: Homo sapiens; how it was run: as §2
IGROV-1 = experiment: Antitumor activity against IGROVI cell line; settings: Homo sapiens; how it was run: as §2
KM-20L2 = experiment: Antitumor activity against KM 20L2 cell line; settings: Homo sapiens; how it was run: as §2
HCC 2998 = experiment: Antitumor activity against HCC2998 cell line; settings: Homo sapiens, read-out: Log LC50 (the source's name) (converted); how it was run: as §2
SNB- = experiment: Antitumor activity against SNB-71 cell line; settings: Homo sapiens, read-out: Log LC50 (the source's name) (converted); how it was run: as §1
OVCAR-8 = experiment: Antitumor activity against OVCAR-8 cell line; settings: Homo sapiens, read-out: Log LC50 (the source's name) (converted); how it was run: as §2
SK-MEL-28 = experiment: Antitumor activity against SK-MEL-28 cell line; settings: Homo sapiens; how it was run: as §1
RPMI-8226 = experiment: Antitumor activity against RPMI-8226 leukemia cell line; settings: Homo sapiens, read-out: Log LC50 (the source's name) (converted); how it was run: as §2
DMS-273 = experiment: Antitumor activity against DMS 273 cell line; settings: Homo sapiens, read-out: Log LC50 (the source's name) (converted); how it was run: as §2
SN12C = experiment: Antitumor activity against Renal cancer SN 12C cell line; settings: Homo sapiens; how it was run: as §2
NCI-H460 = experiment: Antitumor activity against NCI-11460 cell line; settings: Homo sapiens, read-out: Log LC50 (the source's name) (converted); how it was run: as §2
MOLT-4 = experiment: Antitumor activity against MOLT-4 leukemia cell line; settings: Homo sapiens; how it was run: as §2
K562 = experiment: Antitumor activity against K-562 leukemia cell line; settings: Homo sapiens, read-out: Log LC50 (the source's name) (converted); how it was run: as §2
SK-MEL-5 = experiment: Antitumor activity against SK-MEL-5 cell line; settings: Homo sapiens; how it was run: as §1
DMS-114 = experiment: Antitumor activity against DMS 114 cell line; settings: Homo sapiens; how it was run: as §2
DLD-1 = experiment: Antitumor activity against DLD-1 cell line; settings: Homo sapiens; how it was run: as §2
UACC-62 = experiment: Antitumor activity against UACC-62 cell line; settings: Homo sapiens, read-out: Log LC50 (the source's name) (converted); how it was run: as §1
UO-31 = experiment: Antitumor activity against Renal cancer UO-31 cell line; settings: Homo sapiens; how it was run: as §2
UACC-257 = experiment: Antitumor activity against UACC-257 cell line; settings: Homo sapiens; how it was run: as §1
NCI-H522 = experiment: Antitumor activity against NCI-H522 cell line; settings: Homo sapiens; how it was run: as §2
KM12 = experiment: Antitumor activity against KM 12 cell line; settings: Homo sapiens, read-out: Log LC50 (the source's name) (converted); how it was run: as §2
SK-OV-3 = experiment: Antitumor activity against SK-OV-3 cell line; settings: Homo sapiens, read-out: Log LC50 (the source's name) (converted); how it was run: as §1
SF-268 = experiment: Antitumor activity against SF-268 cell line; settings: Homo sapiens; how it was run: as §2
CAKI-1 = experiment: Antitumor activity against Renal cancer CAKI-1 cell line; settings: Homo sapiens, read-out: Log LC50 (the source's name) (converted); how it was run: as §2
OVCAR-3 = experiment: Antitumor activity against OVCAR-3 cell line; settings: Homo sapiens; how it was run: as §2
LXFL 529 = experiment: Antitumor activity against […] cell line; settings: Homo sapiens; how it was run: as §2
HOP-92 = experiment: Antitumor activity against HOP-92 cell line; settings: Homo sapiens, read-out: Log LC50 (the source's name) (converted); how it was run: as §2
NCI-H322M = experiment: Antitumor activity against NCI-H322M cell line; settings: Homo sapiens, read-out: Log LC50 (the source's name) (converted); how it was run: as §2
SNB-19 = experiment: Antitumor activity against SNB-19 cell line; settings: Homo sapiens; how it was run: as §1
SR = experiment: Antitumor activity against SR leukemia cell line; settings: Homo sapiens, read-out: Log LC50 (the source's name) (converted); how it was run: as §1
SNB-75 = experiment: Antitumor activity against SNB-75 cell line; settings: Homo sapiens; how it was run: as §1
SK-MEL-2 = experiment: Antitumor activity against SK-MEL-2 cell line; settings: Homo sapiens, read-out: Log LC50 (the source's name) (converted); how it was run: as §2
OVCAR-4 = experiment: Antitumor activity against OVCAR-4 cell line; settings: Homo sapiens; how it was run: as §2
LOX IMVI [3] = experiment: Antitumor activity against LOX IMV cell line; settings: Homo sapiens, read-out: Log LC50 (the source's name) (converted); how it was run: as §2

CC(=O)OC1CCCn2c1nc1c2C(=O)C(C)=C(N2CC2)C1=O (stereo not given)
LC50 (U-251): 3.39 µM | LC50 (EKVX): 3.98 µM | CC50 (COLO 205): 18.2 µM | CC50 (HT-29): 1.82 µM | LC50 (OVCAR-5): 4.9 µM | Mean log LC50 [1]: -5.04 | CC50 (ACHN): 25.7 µM | LC50 (M19-MEL): 35.5 µM | CC50 (CCRF-CEM): > 100 µM | LC50 (TK-10): 25.1 µM | LC50 (concentration lethal to 50% of cells) (SF-539): 14.1 µM | CC50 (HL-60): > 100 µM | LC50 (SW-620): 53.7 µM | LC50 (M14): 0.794 µM | CC50 (NCI-H23): 3.98 µM | LC50 (LOX IMVI [2]): 5.37 µM | CC50 (A498): 1.29 µM | LC50 (786-0): 43.7 µM | LC50 (NCI-H226): 3.98 µM | LC50 (HOP-62): 1.82 µM | LC50 (A549): 32.4 µM | CC50 (HCT-116): 17.8 µM | LC50 (RXF 393): 4.68 µM | LC50 (Malme-3M): 2.34 µM | LC50 (IGROV-1): 30.9 µM | LC50 (concentration lethal to 50% of cells) (KM-20L2): 4.68 µM | CC50 (HCC 2998): 3.09 µM | CC50 (SNB-): 33.1 µM | CC50 (OVCAR-8): 5.62 µM | LC50 (SK-MEL-28): 6.03 µM | CC50 (RPMI-8226): > 100 µM | CC50 (DMS-273): 5.37 µM | LC50 (SN12C): 4.17 µM | CC50 (NCI-H460): 0.676 µM | LC50 (MOLT-4): > 100 µM | CC50 (K562): > 100 µM | LC50 (SK-MEL-5): 0.661 µM | LC50 (DMS-114): 7.76 µM | LC50 (DLD-1): 87.1 µM | CC50 (UACC-62): 4.9 µM | LC50 (concentration lethal to 50% of cancer cells) (UO-31): 20 µM | LC50 (UACC-257): 3.8 µM | LC50 (NCI-H522): 3.72 µM | CC50 (KM12): 5.25 µM | CC50 (SK-OV-3): 7.08 µM | LC50 (SF-268): 0.692 µM | CC50 (CAKI-1): 3.31 µM | LC50 (OVCAR-3): 6.31 µM | LC50 (LXFL 529): 4.9 µM | CC50 (HOP-92): > 100 µM | CC50 (NCI-H322M): 26.9 µM | LC50 (SNB-19): 5.89 µM | CC50 (SR): > 100 µM | LC50 (SNB-75): 4.57 µM | CC50 (SK-MEL-2): 3.8 µM | LC50 (OVCAR-4): 5.89 µM

CC(=O)OC1CCn2c1nc1c2C(=O)C(C)=C(N2CC2)C1=O (stereo not given)
Mean log LC50 [1]: -6.61 | LC50 (Malme-3M): 0.055 µM | LC50 (SK-MEL-5): < 0.01 µM | CC50 (LOX IMVI [3]): < 0.01 µM
